Measurements gathered from unrelated publications.
Target: Eukaryotic elongation factor 2 kinase (EEF2K, Homo sapiens, UniProt O00418)
One construct used (O00418 1-725): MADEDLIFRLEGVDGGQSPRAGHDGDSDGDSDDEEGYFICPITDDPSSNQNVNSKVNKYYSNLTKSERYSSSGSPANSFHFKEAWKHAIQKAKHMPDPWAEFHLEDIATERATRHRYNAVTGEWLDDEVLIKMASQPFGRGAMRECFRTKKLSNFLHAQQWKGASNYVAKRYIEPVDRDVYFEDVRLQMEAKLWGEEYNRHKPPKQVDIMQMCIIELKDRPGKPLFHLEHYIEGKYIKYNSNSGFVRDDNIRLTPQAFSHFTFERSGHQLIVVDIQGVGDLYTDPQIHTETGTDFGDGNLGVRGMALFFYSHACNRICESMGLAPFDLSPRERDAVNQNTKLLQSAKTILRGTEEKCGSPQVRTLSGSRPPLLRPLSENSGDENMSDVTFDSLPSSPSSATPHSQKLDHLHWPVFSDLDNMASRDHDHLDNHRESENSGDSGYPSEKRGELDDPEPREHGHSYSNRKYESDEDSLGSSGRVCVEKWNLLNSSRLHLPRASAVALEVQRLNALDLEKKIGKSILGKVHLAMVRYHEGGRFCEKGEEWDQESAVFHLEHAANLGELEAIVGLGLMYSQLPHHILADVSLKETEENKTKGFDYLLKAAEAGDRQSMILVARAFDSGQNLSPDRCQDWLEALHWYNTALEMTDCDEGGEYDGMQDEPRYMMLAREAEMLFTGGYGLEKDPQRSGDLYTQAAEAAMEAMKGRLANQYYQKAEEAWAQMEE

Structure (SMILES)	observed	mode	technique	cell line	tested at	endpoint	value
CNc1cc(Oc2cc(C(=O)Nc3cc(N4CCN(C)CC4)cc(C(F)(F)F)c3)ccc2C)ncn1	target engagement in cells	inhibitor	chemoproteomics	Huh-7	1 µM	inhibition	-99.1%
Cc1ccc(Nc2nccc(N(C)c3ccc4c(C)n(C)nc4c3)n2)cc1S(N)(=O)=O	enzyme activity	inhibitor			10 µM	inhibition	-10%
COc1cc2ncnc(Nc3ccc(Oc4ccccc4)c(C)c3C)c2cc1OC	enzyme activity	inhibitor			1 µM	inhibition	1%
Cn1c2c(c3ccc(Cl)c(Cl)c31)C(C#N)C(C)(C)NC2=O (centres unmarked)	thermal stability		DSF		10 µM	ΔTm	-0.5 °C
COc1cc2nccc(Oc3ccc(NC(=O)c4c5n(n(-c6ccc(F)cc6)c4=O)CCCC5)cc3)c2cc1OC	enzyme activity	inhibitor			0.1 µM	inhibition	8%
Cn1c(=O)n(-c2ccc(C(C)(C)C#N)cc2)c2c3cc(-c4cnc5ccccc5c4)ccc3ncc21	enzyme activity	inhibitor			10 µM	remaining activity	110%
COc1cc(/C=C/C(=O)CC(=O)/C=C/c2ccc(O)c(OC)c2)ccc1O	enzyme activity	inhibitor			1 µM	activity vs control	98%
Cc1cc(NC(=O)c2cccc3cc(-c4cccc5[nH]nc(N)c45)ccc23)ccc1F	enzyme activity	inhibitor			0.1 µM	activity vs control	103%
Nc1nc(Nc2ccccc2)sc1C(=O)c1c(F)cccc1F	enzyme activity	inhibitor			10 µM	remaining activity	95%
COc1cc(Cl)c(C(=O)N[C@@H](CN[C@H]2CC[C@@H](N)CC2)Cc2ccc(C#N)cc2)cc1-c1ccc(CN[C@H](C)c2ccc(C)cc2)o1	enzyme activity	inhibitor			1 µM	remaining activity	80%
Cn1c2c(c3ccc(Cl)c(Cl)c31)C(C#N)C1(CCNCC1)NC2=O (racemic)	thermal stability		DSF		10 µM	ΔTm	0 °C
CNC(=O)c1cc(Oc2ccc(NC(=O)Nc3ccc(Cl)c(C(F)(F)F)c3)cc2)ccn1	enzyme activity	inhibitor			10 µM	inhibition	-8%
CC(C)(C)c1nc(-c2cccc(NS(=O)(=O)c3c(F)cccc3F)c2F)c(-c2ccnc(N)n2)s1	enzyme activity	inhibitor	radiometric		1 µM	remaining activity	93%
FC(F)c1nc2ccccc2n1-c1nc(N2CCOCC2)nc(N2CCOCC2)n1	enzyme activity	inhibitor			10 µM	remaining activity	96%
Cn1c2c(c3ccccc31)C(C#N)C(C)(C)NC2=O (centres unmarked)	thermal stability		DSF		10 µM	ΔTm	0 °C
COc1cc(Nc2cnc(C#N)c(O[C@H](C)CN(C)C)n2)ncc1-c1cnn(C)c1	enzyme activity	inhibitor	radiometric		1 µM	remaining activity	94%
FC(F)(F)Oc1cccc(-c2cnc3ccc(-c4ccncc4)nn23)c1	enzyme activity	inhibitor	radiometric		5 µM	activity vs control	98%
CC1(C)NC(=O)c2[nH]c3c(Cl)c(Cl)ccc3c2C1C#N (centres unmarked)	thermal stability		DSF		10 µM	ΔTm	-0.3 °C
CCCOc1ccc(OC)c(F)c1C(=O)c1ccc(C(=O)N[C@@H]2CNC[C@H]2NC(=O)c2ccc3[nH]ncc3c2)cc1	enzyme activity	inhibitor			10 µM	remaining activity	128%
CCN1CCN(Cc2ccc(NC(=O)c3ccc(C)c(Oc4ccnc5[nH]ccc45)c3)cc2C(F)(F)F)CC1	target engagement in cells	inhibitor	chemoproteomics	A-375	5 µM	inhibition	-27.8%
CN1CC(Oc2cnc(C#N)cc2-c2ccn3nc(NC(=O)C4CC4)cc3c2)C1	enzyme activity	inhibitor			1 µM	inhibition	9%
CCN1CCC2(CC1)NC(=O)c1c(c3ccc(Cl)c(Cl)c3n1C)C2C#N (racemic)	thermal stability		DSF		10 µM	ΔTm	0 °C
CCN(CC)CCNC(=O)c1c(C)[nH]c(/C=C2\C(=O)Nc3ccc(F)cc32)c1C	enzyme activity	inhibitor			10 µM	inhibition	-4%
